In ChEMBL document CHEMBL1128515, “Cardioselective anti-ischemic ATP-sensitive potassium channel openers. 3. Structure-activity studies on benzopyranyl cyanoguanidines: modification of the cyanoguanidine portion” (J Med Chem, 1995):
pIC50: −log10 of the molar value.

Key:
Format in all cases: functional
Rattus norvegicus [1] = organism: Rattus norvegicus; assay: Tested for the vasorelaxant potency in methoxamine contracted rat aorta
Procedure, shortened: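 Rat aortic tissue contracted with methoxamine. The IC50 is the concentration producing relaxation.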

Rattus norvegicus [2] = organism: Rattus norvegicus; assay: Ratio of the concentration increasing time to contracture by 25% (EC25) in rat heart and concentration showing vasorelaxant potency (IC50) in rat aorta.
Procedure, shortened: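 Cardiac selectivity index: the ratio of vasorelaxant potency (IC50 for relaxing methoxamine-contracted rat aorta) to anti-ischemic potency (EC25 for increasing time to contracture in globally ischemic isolated perfused rat hearts).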

Rattus norvegicus [3] = organism: Rattus norvegicus; assay: Concentration necessary for increase in time to contracture by 25% in the globally ischemic rat hearts
Procedure, shortened: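 Isolated rat hearts, perfused and then made globally ischemic. The EC25 is the concentration giving a 25% increase in time to onset of contracture. Time to contracture is the time during total global ischemia for end-diastolic pressure to rise 5 mmHg above baseline.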

Rattus norvegicus [4] = organism: Rattus norvegicus; assay: Concentration necessary for increase in time to contracture at a concentration of 10 uM in ischemic rat hearts

Q: With `CC1(C)Oc2ccc(C#N)cc2[C@@H](/N=C(\NC#N)Nc2ccc(C(=O)O)cc2)[C@@H]1O` as the compound, how does the pIC50 (Rattus norvegicus [1]) read?
A: < 4.00

Q: With `CC1(C)Oc2ccc(C#N)cc2[C@@H](/N=C(\NC#N)Nc2ccc(C(F)(F)F)cc2)[C@@H]1O` as the compound, how does the Ratio (Rattus norvegicus [2]) read?
A: 1.4

Q: How did the EC25 (Rattus norvegicus [3]) turn out when `CC1(C)Oc2ccc(C#N)cc2[C@@H](/N=C(\NC#N)Nc2ccccc2)[C@@H]1O` (stereo in doubt; 3) was run?
A: 11 µM

Q: What about the Ratio (Rattus norvegicus [2]) of the same compound?
A: 7.9

Q: Which EC25 (Rattus norvegicus [3]) does the source give for `CSc1cccc(N/C(=N/[C@@H]2c3cc(C#N)ccc3OC(C)(C)[C@H]2O)NC#N)c1` here?
A: 8.2 µM

Q: And the Ratio (Rattus norvegicus [2])?
A: 5.6

Q: And the pIC50 (Rattus norvegicus [1])?
A: 5.85

Q: With `CC1(C)Oc2ccc(C#N)cc2[C@@H](/N=C(\NC#N)Nc2ccc(Cl)cc2)[C@@H]1O` as the compound, how does the Ratio (Rattus norvegicus [2]) read?
A: 1.4

Q: Which EC25 (Rattus norvegicus [3]) does the source give for `CC1(C)Oc2ccc(C#N)cc2[C@@H](n2c(O)nc3ccccc32)[C@@H]1O` here?
A: 11.7 µM

Q: `CC1(C)Oc2ccc(C#N)cc2[C@@H](NC(=O)Cc2ccccc2)[C@@H]1O` was tested. Which EC25 (Rattus norvegicus [3]) did it give?
A: 22.2 µM

Q: What about the Ratio (Rattus norvegicus [2]) of the same compound?
A: 12.3

Q: What about the pIC50 (Rattus norvegicus [1]) of the same compound?
A: 5.74

Q: How did the EC25 (Rattus norvegicus [3]) turn out when `CC1(C)Oc2ccc(C#N)cc2[C@@H](/N=C(\NC#N)Nc2ccc([N+](=O)[O-])cc2)[C@@H]1O` was run?
A: 6.2 µM

Q: And the Ratio (Rattus norvegicus [2])?
A: 20.6

Q: And the pIC50 (Rattus norvegicus [1])?
A: 6.52

Q: How did the EC25 (Rattus norvegicus [3]) turn out when `COC(=O)c1cn([C@@H]2c3cc(C#N)ccc3OC(C)(C)[C@H]2O)c2ccccc12` was run?
A: 3.2 µM

Q: What does the source list for `CC1(C)Oc2ccc(C#N)cc2[C@@H](/N=C(\NC#N)NNc2ccccc2)[C@@H]1O`?
A: Activity (Rattus norvegicus [4]): 4%; pIC50 (Rattus norvegicus [1]): 5.46

Q: How did the Ratio (Rattus norvegicus [2]) turn out when `CCC(C)(C)/N=C(\NC#N)N[C@@H]1c2cc(C#N)ccc2OC(C)(C)[C@H]1O` was run?
A: 0.7

Q: With `CC(=O)c1cccc(N/C(=N/[C@@H]2c3cc(C#N)ccc3OC(C)(C)[C@H]2O)NC#N)c1` as the compound, how does the pIC50 (Rattus norvegicus [1]) read?
A: 5.08

Q: What does the source list for `CC1(C)Oc2ccc(C#N)cc2[C@@H](/N=C(\NC#N)Oc2ccccc2)[C@@H]1O`?
A: EC25 (Rattus norvegicus [3]): 68.8 µM; pIC50 (Rattus norvegicus [1]): < 4.00

Q: For `COC(=O)c1cc2ccccc2n1[C@@H]1c2cc(C#N)ccc2OC(C)(C)[C@H]1O`, which EC25 (Rattus norvegicus [3]) is on record?
A: 8.1 µM

Q: What does the source list for `CC1(C)Oc2ccc(C#N)cc2[C@@H](/N=C(\NC#N)Sc2ccccc2)[C@@H]1O`?
A: EC25 (Rattus norvegicus [3]): >30 µM; pIC50 (Rattus norvegicus [1]): 5.31

Q: What does the source list for `C/N=C(\NC#N)N[C@@H]1c2cc(C#N)ccc2OC(C)(C)[C@H]1O`?
A: EC25 (Rattus norvegicus [3]): 13.3 µM; Ratio (Rattus norvegicus [2]): 66.5

Q: Which results are given for `CC1(C)Oc2ccc(C#N)cc2[C@@H](/N=C(\NC#N)Nc2cccc(Cl)c2)[C@@H]1O`?
A: EC25 (Rattus norvegicus [3]): 1.4 µM; Ratio (Rattus norvegicus [2]): 2.3; pIC50 (Rattus norvegicus [1]): 6.22

Q: `CC1(C)Oc2ccc(C#N)cc2[C@@H](/N=C(\NC#N)Nc2ccc3c(c2)CCC3)[C@@H]1O` was tested. Which EC25 (Rattus norvegicus [3]) did it give?
A: 3.5 µM

Q: What about the Ratio (Rattus norvegicus [2]) of the same compound?
A: 0.08

Q: What about the pIC50 (Rattus norvegicus [1]) of the same compound?
A: 4.38

Q: With `COC(=O)c1ccc(N/C(=N/[C@@H]2c3cc(C#N)ccc3OC(C)(C)[C@H]2O)NC#N)cc1` as the compound, how does the pIC50 (Rattus norvegicus [1]) read?
A: 4.74

Q: How did the EC25 (Rattus norvegicus [3]) turn out when `CC1(C)Oc2ccc(C#N)cc2[C@@H](NC(=O)Nc2cccnc2)[C@@H]1O` was run?
A: 4.2 µM

Q: And the Ratio (Rattus norvegicus [2])?
A: 8.4

Q: And the pIC50 (Rattus norvegicus [1])?
A: 6.30

Q: `CC1(C)Oc2ccc(C#N)cc2[C@@H](/N=C(\NC#N)Nc2ccc(Cl)c(F)c2)[C@@H]1O` was tested. Which pIC50 (Rattus norvegicus [1]) did it give?
A: 5.78

Q: Which EC25 (Rattus norvegicus [3]) does the source give for `Cc1cccc(N/C(=N/[C@@H]2c3cc(C#N)ccc3OC(C)(C)[C@H]2O)NC#N)c1` here?
A: 2.7 µM

Q: What does the source list for `CC1(C)Oc2ccc(C#N)cc2[C@@H](n2cc(C#N)c3ccccc32)[C@@H]1O`?
A: EC25 (Rattus norvegicus [3]): 25.5 µM; Ratio (Rattus norvegicus [2]): 11.5; pIC50 (Rattus norvegicus [1]): 5.66

Q: How did the EC25 (Rattus norvegicus [3]) turn out when `CC1(C)Oc2ccc(C#N)cc2[C@@H](/N=C(\NC#N)NCc2ccccc2)[C@@H]1O` was run?
A: >30 µM

Q: And the pIC50 (Rattus norvegicus [1])?
A: 5.62

Q: What does the source list for `CC1(C)Oc2ccc(C#N)cc2[C@@H](N2CCN(c3ccccc3)C2=O)[C@@H]1O`?
A: EC25 (Rattus norvegicus [3]): 10 µM; Ratio (Rattus norvegicus [2]): 0.42; pIC50 (Rattus norvegicus [1]): 4.63

Q: `CC1(C)Oc2ccc(C#N)cc2[C@@H](/N=C(\NC#N)Nc2ccccc2)[C@@H]1O` (stereo in doubt; 22) was tested. Which EC25 (Rattus norvegicus [3]) did it give?
A: 6.1 µM

Q: And the Ratio (Rattus norvegicus [2])?
A: 4.7

Q: Which Ratio (Rattus norvegicus [2]) does the source give for `CC1(C)Oc2ccc(C#N)cc2[C@@H](N2CCCC2=O)[C@@H]1O` [CROMAKALIM] here?
A: 278.1

Q: With `CC(=O)c1ccc(N/C(=N/[C@@H]2c3cc(C#N)ccc3OC(C)(C)[C@H]2O)NC#N)cc1` as the compound, how does the EC25 (Rattus norvegicus [3]) read?
A: 52 µM

Q: And the Ratio (Rattus norvegicus [2])?
A: 2.5

Q: And the pIC50 (Rattus norvegicus [1])?
A: 4.68

Q: Which results are given for `CC1(C)Oc2ccc(C#N)cc2[C@@H](/N=C(\NC#N)Nc2cccc([N+](=O)[O-])c2)[C@@H]1O`?
A: EC25 (Rattus norvegicus [3]): 5 µM; Ratio (Rattus norvegicus [2]): 7.5; pIC50 (Rattus norvegicus [1]): 6.17

Q: How did the pIC50 (Rattus norvegicus [1]) turn out when `CSc1ccc(N/C(=N/[C@@H]2c3cc(C#N)ccc3OC(C)(C)[C@H]2O)NC#N)cc1` was run?
A: 5.20

Q: For `Cc1ccc(N/C(=N/[C@@H]2c3cc(C#N)ccc3OC(C)(C)[C@H]2O)NC#N)cc1C`, which EC25 (Rattus norvegicus [3]) is on record?
A: 2.5 µM

Q: What about the Ratio (Rattus norvegicus [2]) of the same compound?
A: 0.49

Q: And the pIC50 (Rattus norvegicus [1])?
A: 5.29

Q: What does the source list for `CC1(C)Oc2ccc(C#N)cc2[C@@H](/N=C(\NC#N)Nc2ccc(Cl)c(Cl)c2)[C@@H]1O`?
A: EC25 (Rattus norvegicus [3]): 12.9 µM; Ratio (Rattus norvegicus [2]): 2.8; pIC50 (Rattus norvegicus [1]): 5.34

Q: How did the Increase (Rattus norvegicus [3]) turn out when `CC1(C)Oc2ccc(C#N)cc2[C@@H](NC(=O)Nc2ccncc2)[C@@H]1O` was run?
A: 1%

Q: What about the pIC50 (Rattus norvegicus [1]) of the same compound?
A: 5.07

Q: Which results are given for `Cc1ccc(N/C(=N/[C@@H]2c3cc(C#N)ccc3OC(C)(C)[C@H]2O)NC#N)cc1`?
A: EC25 (Rattus norvegicus [3]): 1.6 µM; Ratio (Rattus norvegicus [2]): 0.6; pIC50 (Rattus norvegicus [1]): 5.57

Q: What does the source list for `CC1(C)Oc2ccc(C#N)cc2[C@@H](NC(=O)NCc2ccccc2)[C@@H]1O`?
A: EC25 (Rattus norvegicus [3]): >30 µM; pIC50 (Rattus norvegicus [1]): 5.25

Q: Which results are given for `COc1ccc(N/C(=N/[C@@H]2c3cc(C#N)ccc3OC(C)(C)[C@H]2O)NC#N)cc1`?
A: EC25 (Rattus norvegicus [3]): 5.3 µM; Ratio (Rattus norvegicus [2]): 0.16; pIC50 (Rattus norvegicus [1]): 4.49

Q: How did the pIC50 (Rattus norvegicus [1]) turn out when `CC1(C)Oc2ccc(C#N)cc2[C@@H](/N=C(\NC#N)Nc2cccc(C(=O)O)c2)[C@@H]1O` was run?
A: < 4.00

Q: How did the EC25 (Rattus norvegicus [3]) turn out when `CC1(C)Oc2ccc(C#N)cc2[C@@H](NC(=O)c2ccccc2)[C@@H]1O` was run?
A: 11.8 µM

Q: And the Ratio (Rattus norvegicus [2])?
A: 393

Q: And the pIC50 (Rattus norvegicus [1])?
A: 7.52

Q: Which results are given for `CC1(C)Oc2ccc(C#N)cc2[C@@H](NC(=O)Nc2ccccn2)[C@@H]1O`?
A: EC25 (Rattus norvegicus [3]): 2.6 µM; Ratio (Rattus norvegicus [2]): 5.9; pIC50 (Rattus norvegicus [1]): 6.36

Q: For `CC1(C)Oc2ccc(C#N)cc2[C@@H](/N=C(\NC#N)Nc2cccc(C(F)(F)F)c2)[C@@H]1O`, which EC25 (Rattus norvegicus [3]) is on record?
A: 5.3 µM

Q: What about the Ratio (Rattus norvegicus [2]) of the same compound?
A: 3.3

Q: What about the pIC50 (Rattus norvegicus [1]) of the same compound?
A: 5.80

Q: How did the pIC50 (Rattus norvegicus [1]) turn out when `COC(=O)c1cccc(N/C(=N/[C@@H]2c3cc(C#N)ccc3OC(C)(C)[C@H]2O)NC#N)c1` was run?
A: 5.39
